These results are taken from ChEMBL document CHEMBL1148884, “Radioiodinated aza-diphenylacetylenes as potential SPECT imaging agents for beta-amyloid plaque detection” (Bioorg Med Chem Lett, 2007).

Sequence of Amyloid-beta precursor protein (P05067 whole entry): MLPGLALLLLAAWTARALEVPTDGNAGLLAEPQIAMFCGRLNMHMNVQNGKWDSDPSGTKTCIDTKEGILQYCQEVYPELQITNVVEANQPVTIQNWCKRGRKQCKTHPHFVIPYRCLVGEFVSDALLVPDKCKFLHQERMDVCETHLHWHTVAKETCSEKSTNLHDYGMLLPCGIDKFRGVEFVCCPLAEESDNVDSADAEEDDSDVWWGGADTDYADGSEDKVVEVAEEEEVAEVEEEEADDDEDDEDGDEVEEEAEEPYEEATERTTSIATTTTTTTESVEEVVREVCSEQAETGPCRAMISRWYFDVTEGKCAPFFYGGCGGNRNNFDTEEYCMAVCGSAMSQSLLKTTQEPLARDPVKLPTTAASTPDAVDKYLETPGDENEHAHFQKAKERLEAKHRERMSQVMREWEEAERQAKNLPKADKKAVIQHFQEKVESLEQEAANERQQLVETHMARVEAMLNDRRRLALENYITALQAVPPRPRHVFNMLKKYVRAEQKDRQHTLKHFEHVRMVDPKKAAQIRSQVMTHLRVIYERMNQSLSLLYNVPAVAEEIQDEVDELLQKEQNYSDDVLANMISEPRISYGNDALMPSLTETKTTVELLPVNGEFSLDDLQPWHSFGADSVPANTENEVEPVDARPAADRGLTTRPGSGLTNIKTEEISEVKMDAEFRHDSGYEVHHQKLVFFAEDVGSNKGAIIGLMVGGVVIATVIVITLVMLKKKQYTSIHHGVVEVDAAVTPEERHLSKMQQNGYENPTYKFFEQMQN

One series addresses Amyloid-beta precursor protein (Homo sapiens, UniProt P05067). In words: Displacement of [125I]IMPY from beta amyloid plaque in human brain homogenates. It is filed as tissue-based.
Settings: not given
An outline of the steps: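 Competition binding with [125I]IMPY as radioligand on homogenates from postmortem Alzheimer's disease brain tissue. Non-radioactive ligands compete for plaque binding, and Ki is derived from the competition. Each value was determined three times with duplicate samples in each measurement, reported as mean ± SEM.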
In general, Ki refers to a measure of affinity in units of concentration, obtained from inhibition or displacement. High values mean lower affinity, low ones higher affinity. As to `CN(C)c1ccc(C#Cc2cnc(OCCOCCOCCF)c(Br)c2)cc1`, the Ki worked out at 11.2 nM. In other words, the double-digit nanomolar range.

`CNc1ccc(C#Cc2cnc(OCCO)c(I)c2)cc1` returned a Ki of 12.5 nM. Same read-out and setting: then `CNc1ccc(C#Cc2cnc(OCCOCCOCCF)c(Br)c2)cc1`, with 13.1 nM. On the same count and under the same terms, in the case of `CNc1ccc(C#Cc2cnc(OCCO)c(Br)c2)cc1` it was 1.6 nM; in that of `OCCOc1ncc(C#Cc2ccc(O)cc2)cc1I`, 6.2 nM. Same read-out and setting: in the case of `CN(C)c1ccc(C#Cc2cnc(OCCOCCOCCF)c(I)c2)cc1` it was 16.8 nM; in that of `CN(C)c1ccc(C#Cc2cnc(OCCO)c(I)c2)cc1`, 9.2 nM. As to `CN(C)c1ccc(C#Cc2cnc(OCCO)c(Br)c2)cc1`, affinity was put at a Ki of 6.7 nM.

Test system in the next series: not listed separately
In words: Lipophilicity, log P of the compound. The series is classed as physicochemical. To be noted: octanol/water.
As a reminder, the logP is the decadic logarithm of the partition coefficient of the neutral form, usually between octanol and water. Read a high logP as higher lipophilicity. As for `CN(C)c1ccc(C#Cc2cnc(OCCO)c([125I])c2)cc1`, the logP came to 2.8. Same read-out and setting: then `CN(C)c1ccc(C#Cc2cnc(OCCOCCOCCF)c([125I])c2)cc1`, with 2.6.
